According to ChEMBL document CHEMBL1811814, “Synthesis and evaluation of indole, pyrazole, chromone and pyrimidine based conjugates for tumor growth inhibitory activities--development of highly efficacious cytotoxic agents” (Eur J Med Chem, 2010):

Tests used:
Type in all cases: functional
Design in all cases: scale not given: the % may be the effect or the level left
MDA-MB-231 = assay: Growth inhibition of human MDA-MB-231 cells assessed tumor cell growth at 10^-5 M
How it was run: (§1)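 NCI 60-human-tumor-cell-line panel screen. Each compound was tested at a single concentration of 10^-5 M, and percent growth of tumor cells was recorded for each cell line. Growth inhibition was expressed from these percent-growth values.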

UACC-257 = assay: Growth inhibition of human UACC257 cells assessed tumor cell growth at 10^-5 M
How it was run: (§2)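 Single-dose screen at 10^-5 M across the 60 human tumor cell line panel, run to NCI standards. The value is the percent growth of each cell line in the presence of compound. Compounds active at this dose moved on to five-concentration testing (10^-4 to 10^-8 M).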

786-0 = assay: Growth inhibition of human 786-0 cells assessed tumor cell growth at 10^-5 M; how it was run: as §1
HCC 2998 = assay: Growth inhibition of human HCC2998 cells assessed tumor cell growth at 10^-5 M; how it was run: as §1
SK-MEL-2 = assay: Growth inhibition of human SK-MEL-2 cells assessed tumor cell growth at 10^-5 M; how it was run: as §1
BT-549 = assay: Growth inhibition of human BT549 cells assessed tumor cell growth at 10^-5 M; how it was run: as §1
SNB-75 = assay: Growth inhibition of human SNB75 cells assessed tumor cell growth at 10^-5 M; how it was run: as §2
NCI-H226 = assay: Growth inhibition of human NCI-H226 cells assessed tumor cell growth at 10^-5 M; how it was run: as §1
CCRF-CEM = assay: Growth inhibition of human CCRF-CEM cells assessed tumor cell growth at 10^-5 M; how it was run: as §1
SN12C = assay: Growth inhibition of human SN12C cells assessed tumor cell growth at 10^-5 M; how it was run: as §1
HT-29 = assay: Growth inhibition of human HT-29 cells assessed tumor cell growth at 10^-5 M; how it was run: as §1
SF-539 = assay: Growth inhibition of human SF539 cells assessed tumor cell growth at 10^-5 M; how it was run: as §1
CAKI-1 = assay: Growth inhibition of human Caki1 cells assessed tumor cell growth at 10^-5 M; how it was run: as §1
NCI-H460 = assay: Growth inhibition of human NCI-H460 cells assessed tumor cell growth at 10^-5 M; how it was run: as §1
OVCAR-4 = assay: Growth inhibition of human OVCAR4 cells assessed tumor cell growth at 10^-5 M; how it was run: as §1
ACHN = assay: Growth inhibition of human ACHN cells assessed tumor cell growth at 10^-5 M; how it was run: as §1
[1] = Growth inhibition of human […] cells assessed tumor cell growth at 10^-5 M; how it was run: as §1
KM12 = assay: Growth inhibition of human KM12 cells assessed tumor cell growth at 10^-5 M; how it was run: as §1
RXF 393 = assay: Growth inhibition of human RXF393 cells assessed tumor cell growth at 10^-5 M; how it was run: as §1
Malme-3M = assay: Growth inhibition of human MALME-3M cells assessed tumor cell growth at 10^-5 M; how it was run: as §1
K562 = assay: Growth inhibition of human K562 cells assessed tumor cell growth at 10^-5 M; how it was run: as §1
OVCAR-3 = assay: Growth inhibition of human OVCAR3 cells assessed tumor cell growth at 10^-5 M; how it was run: as §1
T47D = assay: Growth inhibition of human T47D cells assessed tumor cell growth at 10^-5 M; how it was run: as §2
U-251 = assay: Growth inhibition of human U251 cells assessed tumor cell growth at 10^-5 M; how it was run: as §2
NCI/ADR-RES = assay: Growth inhibition of human NCI/ADR-RES cells assessed tumor cell growth at 10^-5 M; how it was run: as §1
HOP-92 = assay: Growth inhibition of human HOP92 cells assessed tumor cell growth at 10^-5 M; how it was run: as §1
OVCAR-5 = assay: Growth inhibition of human OVCAR5 cells assessed tumor cell growth at 10^-5 M; how it was run: as §1
SNB-19 = assay: Growth inhibition of human SNB19 cells assessed tumor cell growth at 10^-5 M; how it was run: as §2
OVCAR-8 = assay: Growth inhibition of human OVCAR8 cells assessed tumor cell growth at 10^-5 M; how it was run: as §1
M14 = assay: Growth inhibition of human M14 cells assessed tumor cell growth at 10^-5 M; how it was run: as §1
EKVX = assay: Growth inhibition of human EKVX cells assessed tumor cell growth at 10^-5 M; how it was run: as §1
HCT-116 = assay: Growth inhibition of human HCT116 cells assessed tumor cell growth at 10^-5 M; how it was run: as §1
MCF7 = assay: Growth inhibition of human MCF7 cells assessed tumor cell growth at 10^-5 M; how it was run: as §1
SK-OV-3 = assay: Growth inhibition of human SKOV3 cells assessed tumor cell growth at 10^-5 M; how it was run: as §1
MDA-MB-468 = assay: Growth inhibition of human MDA-MB-468 cells assessed tumor cell growth at 10^-5 M; how it was run: as §1
SF-268 = assay: Growth inhibition of human SF268 cells assessed tumor cell growth at 10^-5 M; how it was run: as §1
SK-MEL-5 = assay: Growth inhibition of human SK-MEL-5 cells assessed tumor cell growth at 10^-5 M; how it was run: as §1
COLO 205 = assay: Growth inhibition of human COLO205 cells assessed tumor cell growth at 10^-5 M; how it was run: as §1
DU-145 = assay: Growth inhibition of human DU145 cells assessed tumor cell growth at 10^-5 M; how it was run: as §1
MOLT-4 = assay: Growth inhibition of human MOLT4 cells assessed tumor cell growth at 10^-5 M; how it was run: as §1
NCI-H322M = assay: Growth inhibition of human NCI-H322M cells assessed tumor cell growth at 10^-5 M; how it was run: as §1
SF-295 = assay: Growth inhibition of human SF295 cells assessed tumor cell growth at 10^-5 M; how it was run: as §1
NCI-H23 = assay: Growth inhibition of human NCI-H23 cells assessed tumor cell growth at 10^-5 M; how it was run: as §1
A498 = assay: Growth inhibition of human A498 cells assessed tumor cell growth at 10^-5 M; how it was run: as §1
HCT-15 = assay: Growth inhibition of human HCT15 cells assessed tumor cell growth at 10^-5 M; how it was run: as §1
LOX IMVI = assay: Growth inhibition of human LOXIMVI cells assessed tumor cell growth at 10^-5 M; how it was run: as §1
UACC-62 = assay: Growth inhibition of human UACC62 cells assessed tumor cell growth at 10^-5 M; how it was run: as §2
A549 = assay: Growth inhibition of human A549 cells assessed tumor cell growth at 10^-5 M; how it was run: as §1
UO-31 = assay: Growth inhibition of human UO31 cells assessed tumor cell growth at 10^-5 M; how it was run: as §2
MDA-MB-435 = assay: Growth inhibition of human MDA-MB-435 cells assessed tumor cell growth at 10^-5 M; how it was run: as §1
HOP-62 = assay: Growth inhibition of human HOP62 cells assessed tumor cell growth at 10^-5 M; how it was run: as §1
HL-60(TB) = assay: Growth inhibition of human HL-60(TB) cells assessed tumor cell growth at 10^-5 M
How it was run: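 HL-60(TB), part of the 60-line panel, tested at a single concentration of 10^-5 M. The read-out is percent tumor cell growth relative to untreated growth.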

CC1=NN(c2cccc(Cl)c2)C(=O)/C1=C\c1c[nH]c2ccccc12
Activity (MDA-MB-231): 72.74%
Activity (UACC-257): 122.98%
Activity (786-0): 98.46%
Activity (HCC 2998): 88.48%
Activity (SK-MEL-2): 120.43%
Activity (BT-549): 117.3%
Activity (SNB-75): 91.42%
Activity (NCI-H226): 76.77%
Activity (CCRF-CEM): 142.91%
Activity (SN12C): 200.78%
Activity (HT-29): 114.3%
Activity (SF-539): 100.44%
Activity (CAKI-1): 155.88%
Activity (NCI-H460): 109.9%
Activity (OVCAR-4): 104.32%
Activity (ACHN): 84.34%
Activity [1]: 103.27%
Activity (KM12): 106.96%
Activity (RXF 393): 99.54%
Activity (Malme-3M): 114.52%
Activity (K562): 128.85%
Activity (OVCAR-3): 105.19%
Activity (T47D): 83.89%
Activity (U-251): 103.49%
Activity (NCI/ADR-RES): 101.48%
Activity (HOP-92): 72.8%
Activity (OVCAR-5): 98.5%
Activity (SNB-19): 111.33%
Activity (OVCAR-8): 107.69%
Activity (M14): 99.91%
Activity (EKVX): 79.28%
Activity (HCT-116): 101.89%
Activity (MCF7): 76.22%
Activity (SK-OV-3): 99.61%
Activity (MDA-MB-468): 104.9%
Activity (SF-268): 107.91%
Activity (SK-MEL-5): 102.28%
Activity (COLO 205): 122.84%
Activity (DU-145): 121.25%
Activity (MOLT-4): 159.76%
Activity (NCI-H322M): 106.34%
Activity (SF-295): 116.2%
Activity (NCI-H23): 117.91%
Activity (A498): 100.75%
Activity (HCT-15): 103.61%
Activity (LOX IMVI): 99.88%
Activity (UACC-62): 83.26%
Activity (A549): 109.06%
Activity (UO-31): 88.75%
Activity (MDA-MB-435): 108.89%
Activity (HOP-62): 83.26%
Activity (HL-60(TB)): 124.41%
